Assay results as given in ChEMBL document CHEMBL1125832, “Synthesis and dopaminergic activity of 3-substituted 1-(aminomethyl)-3,4-dihydro-5,6-dihydroxy-1H-2-benzopyrans: characterization of an auxiliary binding region in the D1 receptor” (J Med Chem, 1991).

Assays:
[1] = target: T1, 5-hydroxytryptamine receptor 1A (Rattus norvegicus, UniProt P19327); experiment: Binding affinity towards 5-hydroxytryptamine 1A receptor using [3H]8-OH-DPAT as radioligand in competitive binding assay
T1 sequence (P19327 whole entry): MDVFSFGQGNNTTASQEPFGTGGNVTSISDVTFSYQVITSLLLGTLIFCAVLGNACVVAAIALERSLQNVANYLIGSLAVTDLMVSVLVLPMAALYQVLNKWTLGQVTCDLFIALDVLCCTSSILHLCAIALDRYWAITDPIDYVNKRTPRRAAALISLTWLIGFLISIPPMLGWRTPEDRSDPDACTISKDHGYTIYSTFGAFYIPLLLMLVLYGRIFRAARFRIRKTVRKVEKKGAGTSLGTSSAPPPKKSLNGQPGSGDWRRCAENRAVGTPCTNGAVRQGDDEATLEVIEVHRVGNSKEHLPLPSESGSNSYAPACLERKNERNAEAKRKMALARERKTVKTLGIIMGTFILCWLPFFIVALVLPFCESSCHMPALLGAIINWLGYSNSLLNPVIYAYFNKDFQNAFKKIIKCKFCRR
Method in brief: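 Rat anterior cortex membranes, pelleted and preincubated 30 min at 37 °C in 50 mM Tris-HCl pH 7.7, 4 mM CaCl2, 10 μM pargyline. Label [3H]8-OH-DPAT, 800 pM final; nonspecific binding with 10 μM spiroxatrine. Ki derived from IC50 by Cheng-Prusoff; mean with SEM range.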

[2] = target: T2, Adrenergic receptor alpha-2 (Rattus norvegicus, UniProt P22086+P19328+P22909); experiment: Binding affinity towards alpha-2 adrenergic receptor using [3H]rauwolscine as radioligand in competitive binding assay; format: protein assay
T2 sequence (P22086 whole entry): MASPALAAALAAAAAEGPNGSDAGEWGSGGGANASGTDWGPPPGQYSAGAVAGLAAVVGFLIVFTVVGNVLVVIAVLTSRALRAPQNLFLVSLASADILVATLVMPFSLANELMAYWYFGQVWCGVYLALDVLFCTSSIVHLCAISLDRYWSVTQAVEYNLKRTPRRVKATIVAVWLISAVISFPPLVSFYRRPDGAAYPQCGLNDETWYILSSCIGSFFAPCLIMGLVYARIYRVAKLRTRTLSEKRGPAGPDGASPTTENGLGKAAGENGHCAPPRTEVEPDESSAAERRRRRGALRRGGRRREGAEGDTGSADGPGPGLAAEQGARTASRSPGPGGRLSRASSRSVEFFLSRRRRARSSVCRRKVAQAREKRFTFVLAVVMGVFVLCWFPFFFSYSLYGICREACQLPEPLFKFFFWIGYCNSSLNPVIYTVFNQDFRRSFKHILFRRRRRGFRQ
T2 sequence (P19328 whole entry): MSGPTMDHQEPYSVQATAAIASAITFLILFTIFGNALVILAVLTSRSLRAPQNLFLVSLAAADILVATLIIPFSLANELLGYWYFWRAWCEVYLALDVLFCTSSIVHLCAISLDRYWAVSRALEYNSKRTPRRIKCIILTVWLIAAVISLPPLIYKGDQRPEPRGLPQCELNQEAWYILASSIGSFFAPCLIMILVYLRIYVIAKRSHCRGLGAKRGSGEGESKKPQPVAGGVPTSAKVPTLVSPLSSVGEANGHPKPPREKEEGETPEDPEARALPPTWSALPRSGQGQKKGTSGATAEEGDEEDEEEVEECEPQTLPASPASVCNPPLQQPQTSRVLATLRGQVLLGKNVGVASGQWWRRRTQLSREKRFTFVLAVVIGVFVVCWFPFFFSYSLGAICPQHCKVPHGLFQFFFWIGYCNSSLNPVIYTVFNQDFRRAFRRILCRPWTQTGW
T2 sequence (P22909 whole entry): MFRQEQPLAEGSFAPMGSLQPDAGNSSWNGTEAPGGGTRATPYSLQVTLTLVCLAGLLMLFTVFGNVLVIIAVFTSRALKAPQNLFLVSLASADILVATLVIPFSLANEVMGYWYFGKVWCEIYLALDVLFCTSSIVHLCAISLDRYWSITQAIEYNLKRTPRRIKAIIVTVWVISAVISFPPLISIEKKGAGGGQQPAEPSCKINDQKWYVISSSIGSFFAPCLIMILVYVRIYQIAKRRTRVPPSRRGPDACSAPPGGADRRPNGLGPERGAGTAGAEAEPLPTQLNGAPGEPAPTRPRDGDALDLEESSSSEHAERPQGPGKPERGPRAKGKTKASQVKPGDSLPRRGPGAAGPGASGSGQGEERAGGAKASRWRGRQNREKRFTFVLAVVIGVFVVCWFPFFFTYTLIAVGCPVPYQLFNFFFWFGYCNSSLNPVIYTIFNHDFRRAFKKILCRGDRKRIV
Method in brief: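 Frozen rat cortex membranes in Tris pH 7.4 buffer with NaCl, KCl, MgCl2, CaCl2 and ascorbate. [3H]rauwolscine at 325 pM final; nonspecific binding with 10 μM yohimbine. Incubated 45 min at 37 °C, then filtered. Ki derived from IC50 by Cheng-Prusoff.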

D(2) dopamine receptor [3] = target: T3, D(2) dopamine receptor (Rattus norvegicus, UniProt P61169); experiment: Concentration required to inhibit 50% dopamine receptor D2 in a cell free homogenate of intermediate lobe of pituitary gland; format: functional
D(2) dopamine receptor [4] = target: T3, D(2) dopamine receptor; experiment: Binding affinity using [3H]-spiperone radioligand competitive binding assay against dopamine receptor D2
Method in brief: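 Rat striatal membranes in Tris pH 7.4 buffer with salts and ascorbate. [3H]spiperone at 300 pM final; nonspecific binding with 10 μM YM-09151-2. Incubated 20 min at 37 °C, then filtered. Ki derived from IC50 by Cheng-Prusoff.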

Rattus norvegicus [5] = experiment: Rat rotation experiments were conducted to evaluate rational behavior of the rats by administering at a dose of 0.41 umol/Kg subcutaneously; format: functional
Method in brief: (§1)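 Rats with unilateral 6-hydroxydopamine lesions of the nigrostriatal bundle. Compound given subcutaneously or orally at the stated dose. Net contralateral rotations counted over 2 h after dosing and reported as mean ± SEM; negative values indicate ipsilateral turning.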

Rattus norvegicus [6] = experiment: Rat rotation experiments were conducted to evaluate rational behavior of the rats by administering at a dose of 1.0 umol/kg subcutaneously; format: functional; method in brief: as §1
Rattus norvegicus [7] = experiment: (§2) Rat rotation experiments were conducted to evaluate rational behavior of the rats by administering at a dose of […] subcutaneously; format: functional
[8] = Intrinsic activity relative to dopamine at D-2 receptor.; format: functional
D(1A) dopamine receptor [9] = target: T4, D(1A) dopamine receptor (Rattus norvegicus, UniProt P18901); experiment: Binding affinity using [125 I] SCH 23982 radioligand competitive binding assay on dopamine receptor D1
D(1A) dopamine receptor [10] = target: T4, D(1A) dopamine receptor; experiment: Inhibition of Dopamine receptor D1 activity by functional cyclase assay using cell free homogenate of rat striatum; format: tissue-based
Method in brief: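 Adenylate cyclase stimulation in cell-free homogenate of rat striatum. EC50 is the concentration giving half-maximal stimulation of cAMP production.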

Rattus norvegicus [11] = experiment: as §2; format: functional; remark: listed apart in the source
Rattus norvegicus [12] = experiment: (§3) Rat rotation experiments were conducted to evaluate rational behavior of the rats by administering at a dose of […] oral; format: functional
Rattus norvegicus [13] = experiment: as §2; format: functional; remark: listed apart in the source
Rattus norvegicus [14] = experiment: as §3; format: functional; remark: listed apart in the source
Rattus norvegicus [15] = experiment: Rat rotation experiments were conducted to evaluate rational behavior of the rats by administering at a dose of 2.0 umol/kg subcutaneously; format: functional; method in brief: as §1
Rattus norvegicus [16] = experiment: Rat rotation experiments were conducted to evaluate rational behavior of the rats by administering at a dose of 0.2 umol/kg subcutaneously; format: functional; method in brief: as §1

T3 sequence (P61169 whole entry): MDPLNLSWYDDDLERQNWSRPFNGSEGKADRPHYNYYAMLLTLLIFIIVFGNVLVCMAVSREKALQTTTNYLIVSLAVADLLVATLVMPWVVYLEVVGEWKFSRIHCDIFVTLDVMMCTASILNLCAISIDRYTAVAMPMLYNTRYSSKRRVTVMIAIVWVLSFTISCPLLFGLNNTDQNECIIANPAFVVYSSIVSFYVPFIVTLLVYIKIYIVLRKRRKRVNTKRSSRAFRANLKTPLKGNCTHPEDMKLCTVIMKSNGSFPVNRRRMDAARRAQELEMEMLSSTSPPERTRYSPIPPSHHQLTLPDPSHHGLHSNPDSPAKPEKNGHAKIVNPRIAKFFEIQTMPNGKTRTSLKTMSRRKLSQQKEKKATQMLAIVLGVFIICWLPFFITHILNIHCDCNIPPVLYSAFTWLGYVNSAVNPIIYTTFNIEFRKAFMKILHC
T4 sequence (P18901 whole entry): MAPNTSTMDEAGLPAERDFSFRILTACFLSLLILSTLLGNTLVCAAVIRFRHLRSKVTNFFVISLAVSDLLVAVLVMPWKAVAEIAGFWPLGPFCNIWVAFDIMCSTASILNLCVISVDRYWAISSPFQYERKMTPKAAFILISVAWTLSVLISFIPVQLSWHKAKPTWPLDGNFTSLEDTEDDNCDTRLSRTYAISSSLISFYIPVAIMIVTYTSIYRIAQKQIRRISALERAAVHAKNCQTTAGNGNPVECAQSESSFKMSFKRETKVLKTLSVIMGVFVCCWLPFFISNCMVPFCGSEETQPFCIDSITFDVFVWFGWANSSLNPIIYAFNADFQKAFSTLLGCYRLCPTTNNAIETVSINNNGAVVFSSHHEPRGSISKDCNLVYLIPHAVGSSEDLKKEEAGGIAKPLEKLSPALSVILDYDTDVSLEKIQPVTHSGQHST

Structure (SMILES)	Ki [1]	Ki [2]	EC50 (D(2) dopamine receptor [3])	Ki (D(2) dopamine receptor [4])	Intrinsic activity [8]	Ki (D(1A) dopamine receptor [9])	EC50 (D(1A) dopamine receptor [10])	Activity (Rattus norvegicus [5])	Activity (Rattus norvegicus [6])	Activity (Rattus norvegicus [7])	Activity (Rattus norvegicus [11])	Activity (Rattus norvegicus [12])	Activity (Rattus norvegicus [13])	Activity (Rattus norvegicus [14])	Activity (Rattus norvegicus [15])	Activity (Rattus norvegicus [16])
CC(C)(C)C1Cc2c(ccc(O)c2O)[C@H](CN)O1 (some centres not stated)	–	450 nM	> 10000 nM	8190 nM	–	31.8 nM	52.3 nM	–	–	354	–	932	661	176	–	–
NC[C@@H]1OC(C2CCCCC2)Cc2c1ccc(O)c2O (some centres not stated)	> 20000 nM	271 nM	7030 nM	1120 nM	85%	5.4 nM	1.7 nM	–	–	–	–	–	–	–	–	–

Second part, led by results:

Ki [1]	Ki [2]	EC50 (D(2) dopamine receptor [3])	Ki (D(2) dopamine receptor [4])	Intrinsic activity [8]	Ki (D(1A) dopamine receptor [9])	EC50 (D(1A) dopamine receptor [10])	Structure (SMILES)	Activity (Rattus norvegicus [5])	Activity (Rattus norvegicus [6])	Activity (Rattus norvegicus [7])	Activity (Rattus norvegicus [11])	Activity (Rattus norvegicus [12])	Activity (Rattus norvegicus [13])	Activity (Rattus norvegicus [14])	Activity (Rattus norvegicus [15])	Activity (Rattus norvegicus [16])
18100 nM	122 nM	3910 nM	776 nM	101%	–	–	NC[C@@H]1OC(c2ccccc2)Cc2c1ccc(O)c2O (some centres not stated)	192	53	895	–	–	–	–	–	–
> 20000 nM	2200 nM	–	–	–	1540 nM	30.3 nM	C=CCNC[C@@H]1OC(C2CCCCC2)Cc2c1ccc(O)c2O (some centres not stated)	–	–	667	1056	–	–	–	–	–
> 20000 nM	2500 nM	2850 nM	4610 nM	96%	–	–	NC[C@H]1O[C@@H](c2ccccc2)Cc2c1ccc(O)c2O	–	–	–	–	–	–	–	-22	–
2550 nM	40 nM	–	–	98%	–	–	NC[C@@H]1O[C@H](c2ccccc2)Cc2c1ccc(O)c2O	–	1113	–	–	–	–	–	1525	348
